Screens deposited in PubChem BioAssay by several laboratories.
EBV gp42 block – Epstein-Barr virus gp42 inhibitors, primary screen, biochemical, uHTS, fluorescence polarization | 220,000 compounds, 0.42% hits | Fluorescence polarization binding assay, mP read-out | Glycoprotein 42 (Epstein-Barr virus (strain AG876)), Q1HVG2 | inhibition, % (tested at 21.74 µM); in the data active = inhibition above about 50%
Target sequence (Q1HVG2 whole entry, looked up): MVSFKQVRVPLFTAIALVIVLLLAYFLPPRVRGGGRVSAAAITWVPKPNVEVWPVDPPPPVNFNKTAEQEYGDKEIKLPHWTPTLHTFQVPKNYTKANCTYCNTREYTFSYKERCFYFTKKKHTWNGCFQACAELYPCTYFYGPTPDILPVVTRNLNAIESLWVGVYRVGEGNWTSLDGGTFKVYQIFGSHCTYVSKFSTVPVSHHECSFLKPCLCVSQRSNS
GRIN3A LBD mod – binders of NR3A ligand-binding domain, primary screen, biophysical, differential scanning fluorimetry, uHTS. Glutamate receptor ionotropic, NMDA 3A (GRIN3A) ligand-binding domain. NR3A LBD differential scanning fluorimetry, Tm shift; 0% = protein alone, 100% = glycine-bound protein. Tm shift relative to glycine control, % at 25 µM. 340,000 compounds, 2.5% hits. AID 1259313, 2017;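 active = melting temperature shift of at least 10% of the positive control shift, at one fixed dose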
MPTP block – mitochondrial permeability transition pore inhibitors, primary screen, biochemical, isolated mouse mitochondria, absorbance. Ca2+ swelling absorbance, 30 min. inhibition, % at 10 µM. 360,000 compounds, 1.4% hits;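 active = inhibition of 50% or more, scaled per plate between neutral and stimulator controls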;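 note: 0% = DMSO wells given calcium and 100% = 1 mM EGTA wells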
WT yeast gro inh – growth inhibition of WT strain, primary screen, mitochondrial fusion inhibitor project, WT and mutant strains, chemical genetic; mitochondrial fusion phenotypic screen; 190,000 compounds, 2.1% hits; inhibition, % at 10 µM; AID 1362, 2008; in the data active = inhibition above about 58%; tested in S. cerevisiae
Tb MetRS inh – T. brucei MetRS inhibitors, primary screen, biochemical, luminescence | methionyl-tRNA synthetase (Trypanosoma brucei brucei) | purified T. brucei MetRS, ATP depletion, Kinase-Glo luminescence | inhibition, % at 11.9 µM | 360,000 compounds, 0.4% hits | AID 624268, 2012;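 active = inhibition above a per-plate cutoff of the control wells' mean inhibition plus 3 SD, cut at about 5.5% in these data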;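 note: 0% = DMSO wells median and 100% = median of wells with control inhibitor compound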
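Material: parasite MetRS enzyme / Replication: singlicate, one well per compound / Signal: luminescence of leftover ATP / Schedule: 2 h aminoacylation at 25 °C after 15 min preincubation / Medium: HEPES-MgCl2-KCl buffer plus DTT, spermine, BSA, pyrophosphatase / Doses: 11.9 µM single point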
CHOP inh – inhibitors of CHOP promoter induction, primary screen, cell-based, unfolded protein response, luciferase reporter | CHO-K1 CHOP-promoter luciferase, tunicamycin-induced, 15-18 h | inhibition, % at 10 µM | 220,000 compounds, 3.8% hits;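 active = compounds that reduced the stress-induced luciferase reporter signal by more than about 70% of percent inhibition, limit read from the data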;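 note: 0% = tunicamycin plus vehicle and 100% = wells without tunicamycin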
Active calls of the source: *; . = not tested or not shown. Sampled rows, rich in hits. Any-hit rate of the full collection: about 6.4%.

SMILES	EBV gp42 block	GRIN3A LBD mod	MPTP block	WT yeast gro inh	Tb MetRS inh	CHOP inh
Cc1cc(NC(=O)Cn2nc(-c3ccccc3F)ccc2=O)ccc1-n1cnnn1	-9.4	1.3	-1.9	6.0	-0.2	72.0*
O=C(NCc1ccc2c(c1)OCO2)C1COc2ccccc2O1 (stereo not given)	-9.9	-0.6	1.5	34.9	-0.2	6.4
COc1ccc(-c2csc(NC(=S)NC(=O)c3ccco3)n2)cc1Br	.	-2.8	3.5	.	0.6	.
COc1ccc(OCc2cccc(C(=O)Nc3ccc(CN4CCCCC4)cc3)c2)cc1	0.9	-9.7	30.4	3.9	-0.3	9.0
Cc1ccc(N2C(=O)C3C(C2=O)C(C(=O)c2ccc(Cl)cc2)N2CCCC32)cc1 (stereo not given)	51.9*	-1.9	-2.3	30.1	-0.9	18.2
Oc1ccc(Br)cc1/C=N/NC(=S)NCCc1ccccc1	.	23.4*	5.5	.	-0.5	.
O=C(O)c1cccc(N/N=C/C2=C(Cl)c3cc(Cl)ccc3SC2)c1	10.3	-14.9	-4.1	93.8*	-0.4	33.1
CCN(Cc1ccccc1)C(=O)CN1C(=O)c2ccccc2C1=O	.	-6.5	-0.4	.	-0.7	.
COc1cccc(Nc2nc(N)nc(-c3oc4ccccc4c3C)n2)c1	12.5	17.0*	0.9	20.7	-0.6	36.6
O=C(Nc1ccccc1N1CCCC1)c1cc2ccccc2o1	-5.5	-5.6	2.9	36.6	-0.4	21.7
Cc1nn(CCCC(=O)Nc2sc3c(c2C#N)CCC3)c(C)c1[N+](=O)[O-]	-12.2	-0.1	-0.6	-4.5	-0.3	8.1
O=C(c1cc2nc(-c3ccc(F)cc3)cc(C(F)(F)F)n2n1)N1CCOCC1	-15.9	-2.2	0.0	-4.0	0.7	33.7
Cc1ccc2cc(C#N)c(NCCNC(=S)NCCCN(C)C)nc2c1C	1.6	-0.9	-1.4	-1.3	-0.3	-13.8
O=C(c1ccccn1)N1N=C2/C(=C/c3ccc(F)cc3)CCCC2C1c1ccc(F)cc1 (stereo not given)	2.7	-0.1	0.7	74.5*	0.7	19.7
CCOc1ccccc1-c1nc2c(s1)CCc1onc(-c3ccc(OC)cc3)c1-2	.	16.8*	1.1	.	-0.2	.
OCCSc1nc(-c2cccnc2)nc2ccccc12	-16.0	3.0	-1.3	-1.3	0.1	16.6
CCc1cccc2c(C(=O)Cn3nnc(-c4ccc(OC)c(OC)c4)n3)c[nH]c12	-4.0	2.3	-2.8	-3.1	-1.3	71.6*
CCOc1ccc(N2CC(C(=O)NC(C)C)CC2=O)cc1 (stereo not given)	-10.3	0.7	-0.7	59.8*	-1.4	14.1
CC(C)(CC(=O)O)CC(=O)Nc1ccccc1Oc1ccccc1	-4.2	-1.2	1.4	.	1.5	-5.2
Cc1ccc(C)c(N2CCN(S(=O)(=O)c3ccc4c(c3)NC(=O)CC(=O)N4)CC2)c1	.	0.1	-1.0	.	-1.1	.
Cc1ccc(-c2nnn(CC(=O)N(Cc3cccs3)C(C(=O)NC3CCCC3)c3ccco3)n2)o1 (stereo not given)	-12.5	0.6	2.2	-9.4	-1.4	66.9
O=C(COc1ccccc1)Nc1c(Cl)ccc2nsnc12	.	-0.1	-0.7	.	0.0	.
Cc1cc(N)c2cc(NC(=O)/C=C/c3ccccc3Cl)ccc2n1	-6.8	18.0*	14.7	.	-0.7	-76.2
O=C(c1ccco1)N1CCN(c2ncnc3c2[nH]c2ccc(Cl)cc23)CC1	-12.0	.	.	-7.7	.	27.6
Cc1ccnc(NC(=O)/C=C/c2ccccc2Cl)c1	-1.2	19.7*	1.8	8.6	-0.7	39.9
SMILES	EBV gp42 block	GRIN3A LBD mod	MPTP block	WT yeast gro inh	Tb MetRS inh	CHOP inh
COc1cc(/C=C(/C#N)c2nc(-c3cc4ccccc4oc3=O)cs2)cc([N+](=O)[O-])c1O	63.6*	.	.	.	.	11.4
CCOc1ccc(NC(=S)NC(=O)/C=C/c2ccc(C)cc2)c([N+](=O)[O-])c1	-8.9	0.5	-0.1	9.8	0.0	62.9
Cc1ccc(NC(=O)Cn2nnc(-c3ccccc3NC(=O)c3cccs3)n2)cc1	-11.1	19.9*	1.9	9.6	0.1	.
Cc1cccc(OCc2nnc(SCC(=O)NC3CCCC3)n2C)c1	.	-0.4	-1.2	.	-0.4	.
O=C(COc1ccc(/C=C\[N+](=O)[O-])cc1)N1CCOCC1	-9.4	0.2	-3.7	-8.9	-0.3	85.1*
CC(=O)c1cccc(NC(=O)N2CCC(c3ccc(C)cc3)C2)c1 (stereo not given)	-4.2	1.7	3.1	11.8	-1.0	1.6
O=C(COc1ccc(Br)cc1)Nc1ccc(C(=O)Nc2ccccc2C(=O)O)cc1	.	10.6*	1.8	.	-0.7	.
Cc1cccc(Nc2nc(N)c([N+](=O)[O-])c(N3CCCC(C)C3)n2)c1 (stereo not given)	-3.7	0.2	23.4	93.3*	0.1	102.8*
CN(C)S(=O)(=O)c1cccc(NC(=S)NC(=O)c2ccco2)c1	.	2.2	-1.7	.	-0.4	.
Nc1c(C(=O)NCc2ccc3c(c2)OCO3)c2nc3ccccc3nc2n1CCCN1CCOCC1	-5.2	-1.8	-0.3	-0.8	-0.5	.
CCCc1ccc(-c2cc(C(=O)NCCc3ccc(S(N)(=O)=O)cc3)c3ccccc3n2)cc1	7.2	12.3*	-0.4	-16.8	-0.6	10.9
Cc1ccc2c(c1)N=C(c1ccc(Cl)cc1)CO2	-10.3	-7.7	1.4	6.1	-1.5	70.8*
O=C(COC(=O)c1cc(C(F)(F)F)cc(C(F)(F)F)c1)NCc1ccc(Cl)cc1	-16.1	-13.5	0.6	-5.3	0.1	72.6*
S=c1[nH]nc(-c2cc(-c3ccco3)[nH]n2)n1-c1ccccc1	-24.2	3.0	0.7	4.0	-0.1	16.2
CC(C)CCn1c(Oc2ccc(Cl)cc2)nc2c1c(=O)n(C)c(=O)n2C	1.4	-1.7	4.5	-6.9	-0.5	76.5*
COc1ccc(S(=O)(=O)N(CCN2CCOCC2)Cc2cc(OC)ccc2OC)cc1	-20.0	16.0*	0.0	-9.0	-1.5	11.2
COc1ccc(OC)c(Nc2nc(NCc3ccco3)c3ccccc3n2)c1	.	-5.7	7.3	.	-0.1	.
COc1ccc(Cl)cc1C(=O)NNC(=S)NC(=O)c1cc(-c2ccccc2)nc2ccccc12	-10.9	5.9	36.4	-3.1	-1.0	27.8
Cc1cc(C)n2nc(-c3sccc3-n3cccc3)cc2n1	-16.0	11.4*	-2.7	10.7	-1.3	-27.8
CSCc1cc(N2CCOCC2)nc(SCc2ccc(Cl)c(Cl)c2)n1	-5.4	-4.2	-0.5	62.2*	0.4	50.5
Clc1cc(Cl)cc(C2=NCCC(c3ccccc3)O2)c1 (stereo not given)	1.4	.	.	75.0*	.	-2.4
COc1cc(C2=NOC(C(=O)N3CCOCC3)C2)cc(OC)c1OC (stereo not given)	-3.6	12.7*	0.2	7.4	-0.2	4.8
